Measured values as given in ChEMBL document CHEMBL3244060, “Methotrexate analogues. 8. Synthesis and biological evaluation of bisamide derivatives as potential prodrugs” (J Med Chem, 1977).
Converted amounts (≈) assume the structure as drawn.

Assays:
CCRF-CEM = test: Cytotoxicity against human CCRF-CEM cells assessed as growth inhibition; format: functional; settings: read-out: ID50 (the source's name)
L1210 [1] = test: Antitumor activity against mouse L1210 cells allografted in mouse assessed as increase in life span at 7 mg/kg, sc administered daily up to death started on day 5 post tumor implantation relative to control; format: functional; settings: 120 h, route subcutaneous
Plasma [2] = test: Drug level in mouse plasma treated with methotrexate bis(benzylamide) at 100 mg/kg, ip measured after 6 to 24 hrs by TLC analysis; format: ADME, organism-based; design: dose 100 mg/kg, route intraperitoneal; settings: in vivo
Method in brief: (§1)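 Normal mice received a single ip dose of 100 mg/kg in 10% Tween 80. One animal was killed at 6 h and one at 24 h. Blood was taken by ocular puncture with a heparinized syringe and the red cells spun down. Plasma 0.2 mL was cooled on ice and diluted with methanol 0.4 mL to precipitate protein, then centrifuged. Analysed by cellulose TLC developed in 0.5 M phosphate buffer pH 7.4.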

[3] = Cytotoxicity against RBL cells assessed as growth inhibition; format: functional; settings: Rattus norvegicus, read-out: ID50 (the source's name)
Serum [4] = test: Drug level in rat whole serum treated with methotrexate di-n-butyl ester measured after 1 hr by TLC analysis; format: ADME, cell-free
Method in brief: (§2)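 Fresh rat serum 0.9 mL plus compound 0.006 g in 0.1 mL Me2SO, incubated at 37 °C with gentle shaking for up to 24 h. Cooled on ice, diluted 1.5-fold with methanol to precipitate protein, centrifuged. Supernatant run on fluorescent cellulose TLC developed with 0.5 M phosphate buffer pH 7.4 to detect parent compound and metabolites.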

Serum [5] = test: Prodrug conversion in rat whole serum assessed as formation of methotrexate at 0.006 g measured up to 24 hrs by TLC analysis; format: ADME; method in brief: as §2
L1210 [6] = test: Antitumor activity against mouse L1210 cells allografted in mouse assessed as increase in life span at 350 mg/kg, ip qd administered every 3 days for 7 days relative to control; format: functional; settings: route intraperitoneal
Method in brief: (§3)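 L1210 cells (10^5) implanted ip in mice on day 0. Compounds given ip in 10% Tween 80 on days 1, 4 and 7, at doses from 15 to 525 mg/kg. Methotrexate was given as the disodium salt in aqueous solution. Groups had 5 treated and 10-15 control animals. %ILS = 100 × (T − C)/C, where T and C are median survival days of treated and control mice.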

L1210 [7] = test: Antitumor activity against mouse L1210 cells allografted in mouse assessed as increase in life span at 225 mg/kg, ip qd administered every 3 days for 7 days relative to control; format: functional; settings: route intraperitoneal; method in brief: as §3
L1210 [8] = test: Antitumor activity against mouse L1210 cells allografted in mouse assessed as increase in life span at 150 mg/kg, ip qd administered every 3 days for 7 days relative to control; format: functional; settings: route intraperitoneal; method in brief: as §3
L1210 [9] = test: Antitumor activity against mouse L1210 cells allografted in mouse assessed as median survival time at 350 mg/kg, ip qd administered every 3 days for 7 days; format: functional; settings: route intraperitoneal
Method in brief: (§4)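 Mice were inoculated ip with 10^5 L1210 leukemia cells on day 0. Dosing was ip on days 1, 4 and 7 in 10% Tween 80, with the methotrexate disodium salt in water, over 15–525 mg/kg. Survival was recorded in days as the range and median per group, with 5 treated and 10-15 untreated controls.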

L1210 [10] = test: Antitumor activity against mouse L1210 cells allografted in mouse assessed as median survival time at 225 mg/kg, ip qd administered every 3 days for 7 days; format: functional; settings: route intraperitoneal; method in brief: as §4
L1210 [11] = test: Antitumor activity against mouse L1210 cells allografted in mouse assessed as increase in life span at 525 mg/kg, ip qd administered every 3 days for 7 days relative to control; format: functional; settings: route intraperitoneal; method in brief: as §3
[12] = biological target: Dihydrofolate reductase (Lactobacillus casei) (UniProt P00381); test: Inhibition of methotrexate-resistant Lactobacillus casei ATCC 7469 dihydrofolate reductase; settings: Lacticaseibacillus casei
Dihydrofolate reductase (Lactobacillus casei), sequence (P00381 whole entry): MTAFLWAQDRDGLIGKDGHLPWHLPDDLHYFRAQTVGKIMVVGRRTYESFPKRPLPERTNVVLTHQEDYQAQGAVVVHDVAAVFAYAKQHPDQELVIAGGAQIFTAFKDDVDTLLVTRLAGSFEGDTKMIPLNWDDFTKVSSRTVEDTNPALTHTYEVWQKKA

L1210 [13] = test: Antitumor activity against mouse L1210 cells allografted in mouse assessed as median survival time at 150 mg/kg, ip qd administered every 3 days for 7 days; format: functional; settings: route intraperitoneal; method in brief: as §4
L1210 [14] = test: Antitumor activity against mouse L1210 cells allografted in mouse assessed as median survival time at 525 mg/kg, ip qd administered every 3 days for 7 days; format: functional; settings: route intraperitoneal; method in brief: as §4
L1210 [15] = test: Antitumor activity against mouse L1210 cells allografted in mouse assessed as increase in life span at 200 mg/kg, ip qd administered every 3 days for 7 days relative to control; format: functional; settings: route intraperitoneal; method in brief: as §3
Liver = test: Prodrug conversion in mouse liver assessed as formation of methotrexate at 100 mg/kg, ip measured after 6 to 24 hrs by TLC analysis; format: ADME, organism-based; design: dose 100 mg/kg, route intraperitoneal; settings: in vivo
L1210 [16] = test: Antitumor activity against mouse L1210 cells allografted in mouse assessed as median survival time at 50 mg/kg, ip qd administered every 3 days for 7 days; format: functional; settings: route intraperitoneal; method in brief: as §4
L1210 [17] = test: Antitumor activity against mouse L1210 cells allografted in mouse assessed as increase in life span at 50 mg/kg, ip qd administered every 3 days for 7 days relative to control; format: functional; settings: route intraperitoneal; method in brief: as §3
Plasma [18] = test: Prodrug conversion in mouse plasma assessed as formation of methotrexate at 100 mg/kg, ip measured after 6 to 24 hrs by TLC analysis; format: ADME, organism-based; design: dose 100 mg/kg, route intraperitoneal; settings: in vivo; method in brief: as §1
L1210 [19] = test: Antitumor activity against mouse L1210 cells allografted in mouse assessed as median survival time at 200 mg/kg, ip qd administered every 3 days for 7 days; format: functional; settings: route intraperitoneal; method in brief: as §4
L1210 [20] = test: Antitumor activity against mouse L1210 cells allografted in mouse assessed as median survival time at 100 mg/kg, ip qd administered every 3 days for 7 days; format: functional; settings: route intraperitoneal; method in brief: as §4
L1210 [21] = test: Antitumor activity against mouse L1210 cells allografted in mouse assessed as increase in life span at 100 mg/kg, ip qd administered every 3 days for 7 days relative to control; format: functional; settings: route intraperitoneal; method in brief: as §3
L1210 [22] = test: Antitumor activity against mouse L1210 cells allografted in mouse assessed as median survival time at 25 mg/kg, ip qd administered every 3 days for 7 days; format: functional; settings: route intraperitoneal; method in brief: as §4
L1210 [23] = test: Antitumor activity against mouse L1210 cells allografted in mouse assessed as increase in life span at 400 mg/kg, ip qd administered every 3 days for 7 days relative to control; format: functional; settings: route intraperitoneal; method in brief: as §3
L1210 [24] = test: Antitumor activity against mouse L1210 cells allografted in mouse assessed as median survival time at 400 mg/kg, ip qd administered every 3 days for 7 days; format: functional; settings: route intraperitoneal; method in brief: as §4
L1210 [25] = test: Antitumor activity against mouse L1210 cells allografted in mouse assessed as increase in life span at 25 mg/kg, ip qd administered every 3 days for 7 days relative to control; format: functional; settings: route intraperitoneal; method in brief: as §3

SMILES: CN(Cc1cnc2nc(N)nc(N)c2n1)c1ccc(C(=O)N[C@@H](CCC(N)=O)C(N)=O)cc1
- IC50 (CCRF-CEM): > 10 µg/mL

SMILES: Nc1nc(N)c2nc(CNc3ccc(C(=O)N[C@@H](CCC(=O)NCc4ccccc4)C(=O)NCc4ccccc4)cc3)cnc2n1
- ILS at 7 mg/kg (L1210 [1]): 30%

SMILES: CCC(C)NC(=O)CC[C@H](NC(=O)c1ccc(N(C)Cc2cnc3nc(N)nc(N)c3n2)cc1)C(=O)NC(C)CC (stereo partly drawn)
- IC50 (CCRF-CEM): > 10 µg/mL

SMILES: CN(Cc1cnc2nc(N)nc(N)c2n1)c1ccc(C(=O)N[C@@H](CCC(=O)O)C(=O)O)cc1 [METHOTREXATE]
- Drug metabolism (Plasma [2]): metabolite_detected
- IC50 (CCRF-CEM): 0.003 µg/mL (≈ 0.0066 µM)
- IC50 [3]: 0.003 µg/mL (≈ 0.0066 µM)
- Drug metabolism (Serum [4]): metabolite_detected

SMILES: CN(Cc1cnc2nc(N)nc(N)c2n1)c1ccc(C(=O)N[C@@H](CCC(=O)NCCc2ccccc2)C(=O)NCCc2ccccc2)cc1
- IC50 (CCRF-CEM): > 10 µg/mL

SMILES: CCCNC(=O)CC[C@H](NC(=O)c1ccc(N(C)Cc2cnc3nc(N)nc(N)c3n2)cc1)C(=O)NCCC
- Drug metabolism (Serum [5]): metabolite_notdetected
- IC50 (CCRF-CEM): 7 µg/mL (≈ 13 µM)
- ILS at 350 mg/kg (L1210 [6]): 18%
- ILS at 225 mg/kg (L1210 [7]): 27%
- ILS at 150 mg/kg (L1210 [8]): 0%
- MST (L1210 [9]): 13 days
- MST (L1210 [10]): 14 days
- ILS at 525 mg/kg (L1210 [11]): 18%
- ID50 [12]: 1.8 ×10⁻⁷ M
- MST (L1210 [13]): 11 days
- MST (L1210 [14]): 13 days

SMILES: CN(Cc1cnc2nc(N)nc(N)c2n1)c1ccc(C(=O)N[C@@H](CCC(=O)NCc2ccccc2)C(=O)NCc2ccccc2)cc1
- ILS at 200 mg/kg (L1210 [15]): 0%
- Drug metabolism (Liver): metabolite_detected
- Drug metabolism (Serum [5]): metabolite_notdetected
- IC50 (CCRF-CEM): 7.6 µg/mL (≈ 12 µM)
- MST (L1210 [16]): 13 days
- ILS at 50 mg/kg (L1210 [17]): 44%
- Drug metabolism (Plasma [18]): metabolite_detected
- IC50 [3]: 2.5 µg/mL (≈ 3.95 µM)
- MST (L1210 [19]): 9 days
- ILS at 150 mg/kg (L1210 [8]): 66%
- MST (L1210 [20]): 13 days
- ILS at 100 mg/kg (L1210 [21]): 44%
- MST (L1210 [22]): 12 days
- MST (L1210 [13]): 15 days
- ILS at 400 mg/kg (L1210 [23]): -11%
- MST (L1210 [24]): 8 days
- ILS at 25 mg/kg (L1210 [25]): 33%

SMILES: CCCCCCNC(=O)CC[C@H](NC(=O)c1ccc(N(C)Cc2cnc3nc(N)nc(N)c3n2)cc1)C(=O)NCCCCCC
- IC50 (CCRF-CEM): 10 µg/mL (≈ 16.1 µM)

SMILES: CN(Cc1cnc2nc(N)nc(N)c2n1)c1ccc(C(=O)N[C@@H](CCC(=O)NCCCO)C(=O)NCCCO)cc1
- IC50 (CCRF-CEM): > 10 µg/mL
